Published values pooled from the literature.
Each line is one published result; the experiments were not run side by side.
Read-out: cell growth or viability

Compound | cell line | method | concentration | time | viability [%]
CC(C)(C)c1cnc(CSc2cnc(NC(=O)C3CCN(CCCCSc4cccc5c4C(=O)N(C4CCC(=O)NC4=O)C5=O)CC3)s2)o1 (stereo not shown) | HH | CCK-8 | 0.5 µM | – | 0
CC(=NNC(=O)c1ccccc1Br)c1ccc(Nc2nnc(-c3ccc(Cl)cc3)c3ccccc23)cc1 | HepG2 | MTT | 0.312 µM | 24 h | 85.4
CC(=O)Nc1ccc(/C(C)=N/N=c2\sc(C(C)=O)nn2-c2ccc(C)cc2)cc1 | HepG2 | MTT | 2.5 µM | – | 99.4
CC(=NNC(=O)COc1ccc2c(C)c(Cc3ccccc3)c(=O)oc2c1C)c1ccc(Br)cc1 | HepG2 | MTT | 1.6 µg/mL | – | 54.8
CC(C)(C)c1cnc(CSc2cnc(NC(=O)C3CCN(CCCCCSc4cccc5c4CN(C4CCC(=O)NC4=O)C5=O)CC3)s2)o1 (stereo not shown) | HH | CCK-8 | 10 nM | – | 93.5
CC(=NNC(=O)c1ccccc1)c1ccc(Nc2nnc(-c3ccc(Cl)cc3)c3ccccc23)cc1 | HepG2 | MTT | 0.625 µM | 24 h | 48.7
CC(C)(C)c1cnc(CSc2cnc(NC(=O)C3CCN(CCCCCCCCSc4cccc5c4C(=O)N(C4CCC(=O)NC4=O)C5=O)CC3)s2)o1 (stereo not shown) | HH | CCK-8 | 0.5 µM | – | 0
CC(=O)c1nn(-c2ccc(C)cc2)/c(=N/N=C(\C)c2ccc(NC(=O)c3ccccc3)cc2)s1 | HepG2 | MTT | 10 µM | – | 6.81
CC(C)(C)c1cnc(CSc2cnc(NC(=O)C3CCN(CCCCCCCSc4cccc5c4C(=O)N(C4CCC(=O)NC4=O)C5=O)CC3)s2)o1 (stereo not shown) | HH | CCK-8 | 10 nM | – | 99.5
CCOC(=O)c1nn(-c2cccc(Cl)c2)/c(=N/N=C(\C)c2ccc(NC(=O)c3ccccc3)cc2)s1 | HepG2 | MTT | 10 µM | – | 3
O=C(C=Cc1ccccc1)Nc1ccc(Oc2nnc(-c3ccc(Cl)cc3)c3ccccc23)cc1 | HepG2 | MTT | 5 µM | 24 h | 2.49
CC(=O)c1nn(-c2ccccc2Cl)/c(=N/N=C(\C)c2ccc(NC(=O)c3ccccc3)cc2)s1 | HepG2 | MTT | 78 nM | – | 71.7
CC(=NNC(=O)c1ccccc1Cl)c1ccc(Nc2nnc(-c3ccc(Cl)cc3)c3ccccc23)cc1 | HepG2 | MTT | 2.5 µM | 24 h | 4.78
